OX1R antag-1 – blocks the human orexin 1 receptor | O43613 | OX1R-expressing cells, FRET antagonist read-out | inhibition, % at 6.6 µM | hit rate 1.8% among 330,000; in the data active means inhibition mostly above about 38%, no sharp cut-off; inactive means mostly below about 40%;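 further: 0% = agonist challenge alone and 100% = reference antagonist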
CHO parental Ca – counter-screen for OX1R antagonists: effect in parental CHO cells; parental CHO-K1, ATP-induced calcium, Fluo-8 fluorescence; inhibition, % at 5.6 µM; hit rate 0.63% among 330,000; AID 463079;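 active means inhibition above that plate's mean sample inhibition plus 3 SD, cut at about 26% in these data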;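 further: 0% = ATP-challenged DMSO wells and 100% = DMSO wells without ATP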
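material = parental CHO cells | also added = ATP as calcium-mobilizing challenge | dosing = single point at 5.6 µM | detection = intracellular calcium via Fluo-8 no-wash fluorescent dye | read-out = % inhibition | benchmarks = low control ATP plus DMSO, high control DMSO only | repeats = one well per compound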
OXTR agonist – human OXTR agonism. hit rate 0.32% among 320,000. AID 2435. CHO-OTR cells, Fluo-8 calcium fluorescence; normalized: DMSO 0%, oxytocin 100%. P30559. activation, % at 3 µM;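 active means activation above the mean of all tested compounds plus 3 SD, cutoff set per screening run, cut at about 20% in these data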;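 further: peak over basal fluorescence ratio from a 100 s FLIPR kinetic read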
Target sequence (P30559 whole entry, looked up): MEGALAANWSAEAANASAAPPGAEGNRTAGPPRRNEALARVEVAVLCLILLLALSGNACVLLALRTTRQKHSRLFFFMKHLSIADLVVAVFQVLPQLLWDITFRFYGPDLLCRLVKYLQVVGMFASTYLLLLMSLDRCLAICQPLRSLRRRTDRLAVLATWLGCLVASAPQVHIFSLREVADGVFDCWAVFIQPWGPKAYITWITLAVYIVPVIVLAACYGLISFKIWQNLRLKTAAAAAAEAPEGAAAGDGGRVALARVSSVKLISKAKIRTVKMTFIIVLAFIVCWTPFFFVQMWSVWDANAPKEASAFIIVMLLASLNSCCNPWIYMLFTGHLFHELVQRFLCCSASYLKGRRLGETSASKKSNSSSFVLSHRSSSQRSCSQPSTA
OX1R antag-2 – human HCRTR1 antagonism. O43613. inhibition, % at 5 µM. CHO/OX1R cells, Fluo-8 calcium fluorescence, orexin A. hit rate 0.43% among 330,000. AID 434989;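 active means inhibition above its plate's threshold, mean inhibition of all tested compounds on the plate plus 3 SD, cut at about 37% in these data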;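 further: 0% = orexin A challenge wells and 100% = SB-334867-A antagonist wells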
OXTR potentiator – human OXTR potentiation. activation, % at 3 µM. hit rate 0.061% among 320,000. P30559. CHO-OTR cells, Fluo-8 calcium fluorescence, potentiator mode; 0% = oxytocin EC15, 100% = EC100. AID 2445;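 active means activation above that plate's cutoff, the mean activation of tested compounds plus 3 SD, cut at about 6.6% in these data, passing the limit was not always enough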;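 further: 100% uses oxytocin at 75 nM as the full agonist control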
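Dosing: Single dose, 3.0 µM nominal final compound concentration | Material: Human OTR in CHO cells | Technique: Kinetic Fluo-8 calcium fluorescence | Benchmarks: EC15 oxytocin alone as 0%, 75 nM oxytocin as 100% | Probe or stimulus: Oxytocin at about EC15, sub-maximal agonist stimulus | Incubation: Compound 6 min at room temperature before oxytocin, 100 s read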
V1R ag counter – activates human V1a receptor in oxytocin agonist counter-screen; CHO-V1R cells, Fluo-8 calcium fluorescence, agonist mode; 0% DMSO, 100% 3 nM vasopressin; activation, % at 3 µM; hit rate 0.25% among 320,000; P37288;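 active means activation above the mean activation of all tested compounds plus 3 SD, per screening run, cut at about 20% in these data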;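 further: signal is peak over basal fluorescence ratio across a 100 second FLIPR read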
OX1R Fluo8 conf – OX1R (human) antagonism, confirmed. shares compounds with OX1R antag-2. CHO/OX1R cells, orexin A calcium Fluo-8 fluorescence. inhibition, % at 5 µM. hit rate 38% among 1,100; in the data active means inhibition above about 29%;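 further: 0% = agonist challenge alone and 100% = reference antagonist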
CHO Ca triplic – signal in parental CHO cells, OX1R antagonist counter-screen. shares compounds with OX1R antag-2. inhibition, % at 5.6 µM. hit rate 9.3% among 1,100. parental CHO-K1, ATP-induced calcium, Fluo-8 fluorescence;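 active means inhibition above a per-plate limit, the mean inhibition of that plate's test compounds plus 3 SD, cut at about 25% in these data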;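 further: 0% = ATP challenge with DMSO and 100% = DMSO without ATP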
OX1R HTRF confirm – OX1R (human) antagonism, HTRF confirmed. shares compounds with OX1R antag-1. hit rate 49% among 1,800. OX1R-expressing cells, HTRF antagonist assay. inhibition, % at 6.6 µM; in the data active means inhibition above about 55%;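 further: CHO cells expressing OX1R stimulated with orexin A at about EC80; 0% = agonist challenge alone and 100% = reference antagonist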
CHO-K1 HTRF – signal in parental CHO-K1 cells, OX1R antagonist counter-screen. AID 493232. inhibition, % at 6.6 µM. hit rate 48% among 1,800. shares compounds with OX1R antag-1. HTRF counterscreen; in the data active means inhibition above about 17%;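 further: 0% = agonist challenge with vehicle and 100% = vehicle alone without agonist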
Numbers without * were called inactive. Most compounds without a hit are left out; they make up all but 2.6% or so of the library.

For O=S(=O)(c1ccc2c(c1)C(O)c1ccccc1CC2)C(F)(F)F (stereo not given) the results were OX1R antag-1 33.8*, CHO parental Ca 12.8, OXTR agonist 5.1, OX1R antag-2 52.2*, OXTR potentiator -9.5, V1R ag counter 4.5, OX1R Fluo8 conf 20.1, CHO Ca triplic 16.7, OX1R HTRF confirm 33.6 and CHO-K1 HTRF 0.8.
Screening Cc1ccc(NC(=S)Nc2ccc(OC(F)F)c(Cl)c2)cc1Cl returned OX1R antag-1 11.8, CHO parental Ca 21.0, OXTR agonist 7.4, OX1R antag-2 -3.7, OXTR potentiator -9.0 and V1R ag counter 5.8.
For CCOC(=O)N1CCN(C(=O)c2ccc3c(c2)NC(=O)C(N2CCOCC2)S3)CC1 (stereo not given) the results were OX1R antag-1 9.2, CHO parental Ca 5.9, OXTR agonist -0.1, OX1R antag-2 28.2, OXTR potentiator -10.7, V1R ag counter -0.2, OX1R Fluo8 conf 3.8 and CHO Ca triplic -0.8.
For COc1ccccc1N(CC(=O)NCCSCc1cccc(C)c1)S(=O)(=O)c1ccccc1 the results were OX1R antag-1 69.6*, CHO parental Ca 2.5, OXTR agonist 3.4, OX1R antag-2 31.7, OXTR potentiator -15.3, V1R ag counter 4.6, OX1R Fluo8 conf 41.5*, CHO Ca triplic -14.9, OX1R HTRF confirm 77.7* and CHO-K1 HTRF -1.8.
`COc1cc(C(=O)Nc2ccc(Nc3ccccc3)cc2)cc(OC)c1OC` gave OX1R antag-1 -2.2, CHO parental Ca -18.0, OXTR agonist -0.8, OX1R antag-2 -15.0, OXTR potentiator -14.0 and V1R ag counter -0.1.
For CC(=C/c1ccccc1)/C=C1/SC(N2CCOCC2)=NC1=O the results were OX1R antag-1 108.1*, CHO parental Ca -5.1, OXTR agonist 2.9, OX1R antag-2 84.8*, OXTR potentiator -17.6, V1R ag counter 6.9, OX1R Fluo8 conf 79.6*, CHO Ca triplic 3.5, OX1R HTRF confirm 101.2* and CHO-K1 HTRF -2.0.
CN(CC(=O)Nc1ccccc1C(=O)Nc1ccccc1)C1CCCCC1 was read as OX1R antag-1 0.6, CHO parental Ca -14.5, OXTR agonist -0.9, OX1R antag-2 -30.3, OXTR potentiator 8.7 and V1R ag counter -0.7.
`Oc1ccccc1O` gave OX1R antag-1 3.2, CHO parental Ca -9.3, OXTR agonist -0.4, OX1R antag-2 7.2, OXTR potentiator -5.0 and V1R ag counter -0.2.
For CC1CC(C)CN(C(=O)CNC(=O)c2sc3ccccc3c2Cl)C1 (stereo not given) the results were OX1R antag-1 69.6*, CHO parental Ca -25.6, OXTR agonist -1.9, OX1R antag-2 54.6*, OXTR potentiator -9.5, V1R ag counter -0.8, OX1R Fluo8 conf 26.8, CHO Ca triplic -11.3, OX1R HTRF confirm 83.1* and CHO-K1 HTRF 8.0.
Screening Cc1cccc(NC(=S)NCC(C)CSc2ccc(Cl)cc2)c1 (stereo not given) returned OX1R antag-1 21.1, CHO parental Ca 24.0, OXTR agonist 1.9, OX1R antag-2 34.0, OXTR potentiator -18.8, V1R ag counter 4.1, OX1R Fluo8 conf -4.8 and CHO Ca triplic -4.8.
`Fc1cccc(-c2cc3nc(-c4ccccc4)cc(N4CCC5(CC4)OCCO5)n3n2)c1` gave OX1R antag-1 72.0*, CHO parental Ca -18.1, OXTR agonist -0.5, OX1R antag-2 45.6*, OXTR potentiator -8.6, V1R ag counter 0.3, OX1R Fluo8 conf 51.6*, CHO Ca triplic -19.9, OX1R HTRF confirm 39.6 and CHO-K1 HTRF -10.6.
`COc1ccc(OC)c(S(=O)(=O)NCC(c2ccco2)N2CCc3ccccc32)c1` (stereo not given) gave OX1R antag-1 89.9*, CHO parental Ca -8.7, OXTR agonist -1.0, OX1R antag-2 73.7*, OXTR potentiator -19.0, V1R ag counter -1.6, OX1R Fluo8 conf 78.9*, CHO Ca triplic -7.7, OX1R HTRF confirm 88.6* and CHO-K1 HTRF 4.2.
OC(CNCc1ccccc1C(F)(F)F)C(F)(F)F (stereo not given) was read as OX1R antag-1 4.5, CHO parental Ca 4.1, OXTR agonist 0.7, OX1R antag-2 -11.4, OXTR potentiator 6.0 and V1R ag counter 0.8.
Screening Cc1ccc2nsnc2c1S(=O)(=O)NCCc1c(C)[nH]c2ccc(F)cc12 returned OX1R antag-1 78.0*, CHO parental Ca -6.3, OXTR agonist 0.2, OX1R antag-2 69.6*, OXTR potentiator -6.4, V1R ag counter -0.3, OX1R Fluo8 conf 37.6*, CHO Ca triplic -4.0, OX1R HTRF confirm 62.0* and CHO-K1 HTRF 5.5.
Screening CN(C)c1nc(N)nc(CSc2nc3cc(Cl)ccc3o2)n1 returned OX1R antag-1 22.4, CHO parental Ca -9.0, OXTR agonist 1.0, OX1R antag-2 42.8, OXTR potentiator -4.9, V1R ag counter 0.8, OX1R Fluo8 conf 27.1 and CHO Ca triplic -2.6.
For COc1cccc(CN(C)C(=O)c2cc(S(=O)(=O)N3CCCC3)ccc2C)c1OC the results were OX1R antag-1 0.0, CHO parental Ca -8.6, OXTR agonist 2.2, OX1R antag-2 -23.3, OXTR potentiator -5.0 and V1R ag counter 3.3.
`Cc1cccc(NC(=O)/C(C#N)=C\c2cn(CC(=O)O)c3ccccc23)c1` gave OX1R antag-1 82.7*, CHO parental Ca -14.4, OXTR agonist 0.1, OX1R antag-2 42.6, OXTR potentiator -4.2, V1R ag counter -0.3, OX1R Fluo8 conf 37.2*, CHO Ca triplic 3.2, OX1R HTRF confirm 78.2* and CHO-K1 HTRF 3.6.
For CCc1nnc(NC(=O)CCC(=O)N2CCN(c3cccc(Cl)c3)CC2)s1 the results were OX1R antag-1 16.3, CHO parental Ca -17.8, OXTR agonist 0.6, OX1R antag-2 -25.6, OXTR potentiator -7.7 and V1R ag counter 3.4.
For CN(Cc1c(C(=O)N/N=C/c2cccc(F)c2)nnn1-c1nonc1N)c1ccccc1 the results were OX1R antag-1 57.2*, CHO parental Ca -6.7, OXTR agonist 2.3, OX1R antag-2 49.2, OXTR potentiator -10.9, V1R ag counter 5.0, OX1R Fluo8 conf 32.7*, CHO Ca triplic -6.2, OX1R HTRF confirm 77.2* and CHO-K1 HTRF 3.8.

Screens deposited in PubChem by The Scripps Research Institute Molecular Screening Center.
